The record followed here is PubChem BioAssay.

A short description of assay [1]: Her2 expression decrease, cell viability multiplex – SKBR3 breast tumor cells, AlphaScreen, ATP viability, primary screen (AID 461;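 active = Her2 level under about 52% in both replicate screens, with viability over 70% of control, limit read from the data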;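 for Her2 level: lower value means less Her2 protein in the cells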;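 for viability: percent of carrier control wells set as 100% viability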). Particulars: SKBR3 Her2 protein level, 18-24 h, measured here: SKBR3 viability, ATP luminescence, at 10 µM. (Bead proximity is the source of the signal in Alpha formats.)
The target in assay [2] is Receptor tyrosine-protein kinase erbB-2 (Homo sapiens) (UniProt P04626). The assay is described as above. Particulars: 18-24 h, at 10 µM, stronger effect = lower value.
The nature of assay [3]: reduced viability of SK-BR-3 breast cancer cells – cell-based, 24 h, human, pilot screen (AID 572;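 active = viability at or below 10% of carrier control in both of two separate runs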;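 note: compound exposure lasted between 18 and 24 h rather than exactly 24 h; 100% = carrier-treated control wells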). Particulars: SK-BR-3 viability, CellTiter-Glo luminescence, at 10 µM, stronger effect = lower value. (In general: ATP-based viability assays read luminescence as a measure of living cells.)
Assay [4] in a line: HUVEC growth inhibition – cell-based, human, primary screen (AID 575;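 active = viability at or below 30% in both replicate assays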;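 note: 100% = median of untreated cell wells with 0.1% DMSO on each plate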). Particulars: HUVEC proliferation, CellTiter-Glo luminescence, 72 h; at 10 µM; stronger effect = lower value. An outline of the steps: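 System: primary human umbilical vein endothelial cells; Quantity: 1250 endothelial cells in each well; Buffer or medium: supplemented EBM, 2% fetal bovine serum; Doses: one dose, 10 µM final, 0.1% DMSO; Incubation: 72 h compound incubation; Technique: ATP-based CellTiter-Glo luminescent read; Evaluation: percent of median DMSO-control luminescence; Controls: vehicle and MePR control wells.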

Assay [5] is described as follows: MRP1 drug-resistance reversers in H69AR cells – cell-based, doxorubicin co-treatment, pilot screen (AID 601;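 active = viability loss from added drug above about 55%, and viability with drug at most 40%, in both replicates, limit read from the data, passing the limit was not always enough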). Particulars: CellTiter-Glo, 72 h, at 10 µM; for differential viability (reversal): stronger effect = higher value.
A short description of assay [6]: yeast transport mutant growth inhibition pilot in 384-well plates, post-Golgi transport modulator project (AID 636; in the data active = inhibition above about 31%). Particulars: absorbance 615 nm, about 18 h, stronger effect = higher value.
Assay [7] can be described thus: growth suppression of yeast trafficking mutant, preliminary HTS, modulators of trafficking downstream of Golgi apparatus project, 1536-format plate, OD 615 nm (AID 637). Particulars: yeast transport mutant growth, absorbance 615 nm, 18 h; stronger effect = higher value.
The nature of assay [8]: H69AR cell proliferation blockers – human, duplicate replicates, primary screen (AID 580;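 active = viability at or under a set limit in both replicates, limit being median viability minus 3 SD, cut at about 48% in these data, passing the limit was not always enough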;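 note: 100% = mean luminescence of untreated wells and 0% = no signal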). Particulars: H69AR lung tumor cells viability, ATP luminescence, 72 h; at 10 µM; stronger effect = lower value.
[9] abbreviates: H69AR cells + 2 uM doxorubicin, measured here: viability with 2 uM doxorubicin, stronger effect = lower value.
Where [10] appears, read: H69AR cells, compound alone cytotoxicity.

SMILES strings stand for the structures. Calls of active or inactive are those of the source. Cut-off read from the data, not from the text of the source, unless noted: active = inhibition above about 30%; inactive = the rest.

Sequence of Receptor tyrosine-protein kinase erbB-2 (Homo sapiens) (P04626 whole entry, looked up): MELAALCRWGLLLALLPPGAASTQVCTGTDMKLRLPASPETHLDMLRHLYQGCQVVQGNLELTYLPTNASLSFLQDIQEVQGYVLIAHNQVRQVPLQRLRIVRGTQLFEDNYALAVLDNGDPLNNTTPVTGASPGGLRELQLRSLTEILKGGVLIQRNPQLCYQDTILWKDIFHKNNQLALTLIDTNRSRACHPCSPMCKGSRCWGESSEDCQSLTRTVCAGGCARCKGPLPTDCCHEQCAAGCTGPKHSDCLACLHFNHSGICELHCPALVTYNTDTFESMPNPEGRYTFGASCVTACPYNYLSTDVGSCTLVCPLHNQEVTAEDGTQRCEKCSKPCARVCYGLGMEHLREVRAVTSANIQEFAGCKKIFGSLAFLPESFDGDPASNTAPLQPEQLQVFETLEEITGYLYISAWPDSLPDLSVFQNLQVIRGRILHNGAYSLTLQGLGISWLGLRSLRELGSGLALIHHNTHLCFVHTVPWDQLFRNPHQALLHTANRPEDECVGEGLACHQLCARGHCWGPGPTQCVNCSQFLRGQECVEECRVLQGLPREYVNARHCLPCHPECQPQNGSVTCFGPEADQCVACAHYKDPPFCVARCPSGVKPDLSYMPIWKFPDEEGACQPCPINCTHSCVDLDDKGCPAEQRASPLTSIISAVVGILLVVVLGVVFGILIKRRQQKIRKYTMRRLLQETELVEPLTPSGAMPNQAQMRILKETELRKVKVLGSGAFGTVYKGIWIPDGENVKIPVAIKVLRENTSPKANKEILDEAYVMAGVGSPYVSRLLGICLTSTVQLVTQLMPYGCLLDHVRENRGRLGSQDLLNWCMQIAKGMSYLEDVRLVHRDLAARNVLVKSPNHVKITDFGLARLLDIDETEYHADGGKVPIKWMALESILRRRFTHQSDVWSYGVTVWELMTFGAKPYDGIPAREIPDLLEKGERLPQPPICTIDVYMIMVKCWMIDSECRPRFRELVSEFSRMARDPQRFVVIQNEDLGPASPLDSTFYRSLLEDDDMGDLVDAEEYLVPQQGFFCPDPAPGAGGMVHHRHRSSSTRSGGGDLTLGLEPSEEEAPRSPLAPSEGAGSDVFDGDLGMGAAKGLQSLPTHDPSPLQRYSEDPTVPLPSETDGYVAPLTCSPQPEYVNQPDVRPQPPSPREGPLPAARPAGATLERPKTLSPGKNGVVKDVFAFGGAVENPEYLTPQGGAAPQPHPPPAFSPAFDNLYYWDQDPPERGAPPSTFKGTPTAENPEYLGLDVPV

`CCOC(=O)c1c(NC(=O)Cn2c(C)nc3ccccc32)sc2c1CCC2`: the viability is 107% in assay [1]; 107% (inactive) in assay [3]; 63% (inactive) in assay [4]; 54.7% in assay [5] (setting [9]); 57.8% in assay [5] (setting [10]). In addition, in assay [2], the Her2 level is 107% (inactive). For the same compound, the differential viability (reversal) in assay [5] (H69AR cells + 2 uM doxorubicin) is 3.14% (inactive). Moreover, the inhibition is -4.53% (inactive) in assay [6] and -0.97% (inactive) in assay [7].
`Cc1ccc(C(C)C)c(OCc2nnc(SCC(=O)Nc3ncc(C)s3)n2C)c1`: the viability was 89.5% in assay [1]; 89.5% (inactive) in assay [3]; 41.1% (active) in assay [8]; 39.7% in assay [5] (setting [9]); 41.1% in assay [5] (setting [10]). Moreover, the Her2 level in assay [2] was 86% (inactive). Further, the differential viability (reversal) in assay [5] (H69AR cells + 2 uM doxorubicin) is 1.44% (inactive). The inhibition in assay [6] is 0% (inactive); in assay [7] it was -5.48% (inactive).
Take `CS(=O)(=O)c1ncc(Cl)c(C(=O)Nc2ccc(N3CCOCC3)cc2)n1`: the viability in assay [1] is 201%; in assay [3], 201% (inactive); in assay [8] it was 0.715% (active); in assay [5] (setting [9]), 0.36%; in assay [5] (setting [10]), 0.715%. Further, the Her2 level in assay [2] was 8% (active). Further, the differential viability (reversal) in assay [5] (H69AR cells + 2 uM doxorubicin) was 0.355% (inactive). Moreover, the inhibition is -4.21% (inactive) in assay [6] and 3.65% (inactive) in assay [7].
As for `CCOC(=O)c1cnc(-n2nc(C)cc2C)nc1Nc1ccc(N(C)C)cc1`, the viability was 102% in assay [1]; 102% (inactive) in assay [3]; 37.9% (active) in assay [8]; 26.3% in assay [5] (setting [9]); 37.9% in assay [5] (setting [10]). In assay [2], the Her2 level was 75.5% (inactive). The differential viability (reversal) in assay [5] (H69AR cells + 2 uM doxorubicin) is 11.6% (inactive). In addition, the inhibition is -6.05% (inactive) in assay [6] and -1.13% (inactive) in assay [7].
Regarding `COc1ccc(C)cc1NC(=O)CCC(=O)Nc1ccc2nc(N3CCN(C)CC3)cc(C)c2c1`, the viability was 70.5% in assay [1]; 70.5% (inactive) in assay [3]; 93.2% (inactive) in assay [8]; 86.2% in assay [5] (setting [9]); 93.2% in assay [5] (setting [10]). The Her2 level in assay [2] was 123% (inactive). Also, in assay [5] (H69AR cells + 2 uM doxorubicin), the differential viability (reversal) was 6.93% (inactive). For the same compound, the inhibition in assay [6] was 3.95% (inactive); in assay [7], -6.17% (inactive).
For `Cc1nc2cc(N3CCCCC3)c(NC(=O)c3cccnc3)cc2c(=O)n1Cc1ccccc1`, the viability is 64% in assay [1]; 64% (inactive) in assay [3]; 28.9% (active) in assay [8]; 22% in assay [5] (setting [9]); 28.9% in assay [5] (setting [10]). In addition, the Her2 level in assay [2] was 67.5% (inactive). Further, in assay [5] (H69AR cells + 2 uM doxorubicin), the differential viability (reversal) was 6.91% (inactive). Moreover, the values for the inhibition in assay [6] and in assay [7] were 2.11% (inactive) and -8.33% (inactive), respectively.
Consider `COCc1cc(=O)[nH]c(Nc2nc3ccccc3o2)n1`, for which the viability was 112% in assay [1]; 112% (inactive) in assay [3]; 30.3% (active) in assay [8]; 39.6% in assay [5] (setting [9]); 30.3% in assay [5] (setting [10]). For the same compound, the Her2 level in assay [2] is 80% (inactive). Further, the differential viability (reversal) in assay [5] (H69AR cells + 2 uM doxorubicin) is -9.32% (inactive). Moreover, the results for the inhibition in assay [6] and in assay [7] were -4.27% (inactive) and -6.72% (inactive), respectively.
For `O=C(Cn1nc(-c2ccc(Cl)cc2)ccc1=O)NCCCN1CCN(Cc2ccccc2)CC1`, the viability is 75% in assay [1]; 75% (inactive) in assay [3]; 90.1% (inactive) in assay [8]; 93.4% in assay [5] (setting [9]); 90.1% in assay [5] (setting [10]). In addition, the Her2 level in assay [2] was 106% (inactive). In assay [5] (H69AR cells + 2 uM doxorubicin), the differential viability (reversal) is -3.28% (inactive). For the same compound, the values for the inhibition in assay [6] and in assay [7] were -0.26% (inactive) and -3.55% (inactive), respectively.
Consider `CCOc1ccc2nc(NC(=O)C(NS(=O)(=O)c3cccs3)C(C)C)sc2c1` (stereo not drawn), for which the viability in assay [1] was 116%; in assay [3] it was 116% (inactive); in assay [8] it was 86.7% (inactive); in assay [5] (setting [9]) it was 75%; in assay [5] (setting [10]), 86.7%. Moreover, the Her2 level in assay [2] is 68.5% (inactive). The differential viability (reversal) in assay [5] (H69AR cells + 2 uM doxorubicin) is 11.7% (inactive). In addition, the inhibition in assay [6] was 0% (inactive); in assay [7] it was -1.9% (inactive).
In the case of `N#C/C(=C(/O)COC(=O)CCC1CCCCC1)c1nc2ccccc2[nH]1`, the viability in assay [1] is 126%; in assay [3], 126% (inactive); in assay [8], 38.1% (active); in assay [5] (setting [9]), 47.9%; in assay [5] (setting [10]), 38.1%. Moreover, the Her2 level in assay [2] was 31% (active). For the same compound, in assay [5] (H69AR cells + 2 uM doxorubicin), the differential viability (reversal) is -9.79% (inactive). In addition, the results for the inhibition in assay [6] and in assay [7] were -4.8% (inactive) and 2.3% (inactive), respectively.
In the case of `CCOC(=O)c1ccc(N=Cc2nc(-c3ccccc3)oc2OC(C)=O)cc1`, the viability in assay [1] was 106%; in assay [3], 106% (inactive); in assay [8] it was 17.9% (active); in assay [5] (setting [9]) it was 23.2%; in assay [5] (setting [10]) it was 17.9%. In addition, the Her2 level in assay [2] was 75.5% (inactive). Besides, the differential viability (reversal) in assay [5] (H69AR cells + 2 uM doxorubicin) was -5.29% (inactive). In addition, the inhibition in assay [6] was -4.47% (inactive); in assay [7], -2.38% (inactive).
For the compound `COc1cc(C(=O)Nc2nc(-c3cccs3)cs2)cc(OC)c1OC`, the viability is 86% in assay [1]; 86% (inactive) in assay [3]; 22.9% (active) in assay [8]; 37.2% in assay [5] (setting [9]); 22.9% in assay [5] (setting [10]). For the same compound, the Her2 level in assay [2] is 82% (inactive). Further, the differential viability (reversal) in assay [5] (H69AR cells + 2 uM doxorubicin) was -14.2% (inactive). In addition, the figures for the inhibition in assay [6] and in assay [7] were 1.51% (inactive) and 23.6% (inactive), respectively.
As to `Nc1nonc1C(=O)NCCNCc1cc(Br)ccc1OCc1ccccc1F`, the viability in assay [1] is 97.5%; in assay [3] it was 97.5% (inactive); in assay [8], 66.8% (inactive); in assay [5] (setting [9]), 68.4%; in assay [5] (setting [10]), 66.8%. For the same compound, the Her2 level in assay [2] was 78.5% (inactive). Also, the differential viability (reversal) in assay [5] (H69AR cells + 2 uM doxorubicin) was -1.58% (inactive). Besides, the inhibition in assay [6] is -5.87% (inactive); in assay [7], -6.13% (inactive).
Turning to `CCCOc1ccccc1C1CC(=O)Nc2cc3c(cc21)OCCO3` (stereo not drawn), the viability in assay [1] is 84%; in assay [3], 84% (inactive); in assay [8], 34.3% (active); in assay [5] (setting [9]), 73.5%; in assay [5] (setting [10]), 34.3%. The Her2 level in assay [2] was 67% (inactive). Further, the differential viability (reversal) in assay [5] (H69AR cells + 2 uM doxorubicin) was -39.2% (inactive). The inhibition in assay [6] was -4.93% (inactive); in assay [7] it was -2.3% (inactive).
Consider `Oc1ccccc1-c1cc(C(F)(F)C(F)F)[nH]n1`, for which the viability is 97% in assay [1]; 97% (inactive) in assay [3]; 98.3% (inactive) in assay [8]; 87.1% in assay [5] (setting [9]); 98.3% in assay [5] (setting [10]). Moreover, the Her2 level in assay [2] is 93% (inactive). Besides, in assay [5] (H69AR cells + 2 uM doxorubicin), the differential viability (reversal) was 11.3% (inactive). In addition, the inhibition in assay [6] is -2.69% (inactive); in assay [7] it was 2.83% (inactive).
Consider `COc1cccc(-c2nnc3sc(C4CCCCC4)nn23)c1`, for which the viability in assay [1] was 83%; in assay [3] it was 83% (inactive); in assay [8], 63.4% (inactive); in assay [5] (setting [9]) it was 33.5%; in assay [5] (setting [10]), 63.4%. Moreover, in assay [2], the Her2 level was 53.5% (active). Moreover, the differential viability (reversal) in assay [5] (H69AR cells + 2 uM doxorubicin) is 29.9% (inactive). The inhibition was -1.58% (inactive) in assay [6] and 11% (inactive) in assay [7].
Take `CCOC(=O)c1c(C)oc2c1c(C=NCc1ccccn1)c(O)c1ccccc12`: the viability in assay [1] was 154%; in assay [3], 154% (inactive); in assay [8] it was 16.5% (active); in assay [5] (setting [9]) it was 10.3%; in assay [5] (setting [10]), 16.5%. For the same compound, in assay [2], the Her2 level was 22% (active). The differential viability (reversal) in assay [5] (H69AR cells + 2 uM doxorubicin) is 6.13% (inactive). The inhibition in assay [6] is -8.38% (inactive); in assay [7], 3.67% (inactive).

Usually viability stands for a read-out of living cells in per cent, often relative to untreated cells. A word on the inhibition: it is the relative decrease from the control value, in per cent.
